Test results from ChEMBL document CHEMBL4765346, “Inhibitor design to target a unique feature in the folate pocket of Staphylococcus aureus dihydrofolate reductase” (Eur J Med Chem, 2020).
Values after ≈ are worked out from the molar mass of the structure shown. Active and inactive are the calls of the source. No cut-off for these calls is given here.

Columns and labels:
Staphylococcus aureus [1] = assay: Antibacterial activity against Staphylococcus aureus ATCC 29213 assessed as inhibition of bacterial growth incubated for 18 hrs by spectrophotometric method; format: functional
How it was run: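 Racemic compounds tested against standardized S. aureus strain 29213 cultures following CLSI procedure; MIC recorded; n = 2 independent assays, each with duplicate technical replicates.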

Staphylococcus aureus [2] = assay: (§1) Inhibition of recombinant Staphylococcus aureus DHFR expressed in Escherichia coli BL21 (DE3) using dihydrofolate as substrate and NADPH as cofactor incubated for 2.8 mins
How it was run: (§2)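 Recombinant S. aureus DHFR expressed in E. coli BL21 (DE3). Reaction reconstituted with NADPH and varied inhibitor concentrations (racemates, diluted from 10 mM DMSO stock), started by adding dihydrofolate. Run at 30 °C, rate followed 2.8 min over linear range. 50% activity point from 4-parameter fit of rate vs concentration. IC50 converted to Ki by Cheng-Prusoff using previously measured KM. n ≥ 3 independent assays, duplicate technical replicates.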

[3] = as §1; how it was run: as §2

SMILES	MIC (Staphylococcus aureus [1]) [µg/mL]	inhibition (Staphylococcus aureus [2])	Ki [3] [nM]
COc1cc(Cc2cnc(N)nc2N)cc(/C=C/C(=O)N2N=Cc3ccccc3C2c2ccc(C)cc2)c1OC (configuration not stated)	0.046 (≈ 0.086 µM)	inactive	
CCCC1c2ccccc2C=NN1C(=O)/C=C/c1cc(Cc2cnc(N)nc2N)cc(OC)c1OC (configuration not stated)	0.0625 (≈ 0.128 µM)		1.2
COc1cc(Cc2cnc(N)nc2N)cc(/C=C/C(=O)N2N=Cc3ccccc3C2c2ccccc2)c1OC (configuration not stated)		Active	
COc1cc2c(cc1OC)C(C1CC1)N(C(=O)/C=C/c1cc(Cc3cnc(N)nc3N)cc(OC)c1OC)N=C2 (racemic)	1 (≈ 1.84 µM)		0.7
COc1cc(Cc2cnc(N)nc2N)cc(/C=C/C(=O)N2N=Cc3ccccc3C2Cc2ccc(C)cc2)c1OC (configuration not stated)	0.25 (≈ 0.456 µM)		2.3
CCCC1c2cc(OC)c(OC)cc2C=NN1C(=O)/C=C/c1cc(Cc2cnc(N)nc2N)cc(OC)c1OC (racemic)	1 (≈ 1.83 µM)		1.1
COc1cc(Cc2cnc(N)nc2N)cc(/C=C/C(=O)N2N=Cc3ccccc3C2C2CCCCC2)c1OC (configuration not stated)		Active	
COc1ccc(CC2c3ccccc3C=NN2C(=O)/C=C/c2cc(Cc3cnc(N)nc3N)cc(OC)c2OC)cc1 (configuration not stated)			1.2
CCCC1c2cc(C)c(C)cc2C=NN1C(=O)/C=C/c1cc(Cc2cnc(N)nc2N)cc(OC)c1OC (racemic)	0.5 (≈ 0.972 µM)		1.2
COc1cc(Cc2cnc(N)nc2N)cc(/C=C/C(=O)N2N=Cc3ccccc3C2c2cc(C)cc(C)c2)c1OC (configuration not stated)		inactive	

The next lines start with results.

MIC (Staphylococcus aureus [1]) [µg/mL]	inhibition (Staphylococcus aureus [2])	SMILES	Ki [3] [nM]
0.188 (≈ 0.385 µM)	Active	COc1cc(Cc2cnc(N)nc2N)cc(/C=C/C(=O)N2N=Cc3ccccc3C2C(C)C)c1OC (configuration not stated)	
	Active	COc1cc(Cc2cnc(N)nc2N)cc(/C=C/C(=O)N2N=Cc3ccccc3C2C=C(C)C)c1OC (configuration not stated)	
	inactive	CCC(CC)C1c2ccccc2C=NN1C(=O)/C=C/c1cc(Cc2cnc(N)nc2N)cc(OC)c1OC (configuration not stated)	
	Active	COc1cc(Cc2cnc(N)nc2N)cc(/C=C/C(=O)N2N=Cc3ccccc3C2CCC(F)(F)F)c1OC (configuration not stated)	
	Active	COc1cc(Cc2cnc(N)nc2N)cc(/C=C/C(=O)N2N=Cc3ccccc3C2CC(C)C)c1OC (configuration not stated)	
